tolC growth inh = E. coli tolC mutant growth inhibition; AID 573; E. coli BW25113 tolC mutant growth, OD615; growth inhibition, % at 10 µM (by protocol); 2.2% of 65,000 active;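 active = growth inhibition at or above a cutoff equal to the mean over every tested compound plus 3 SD, cut at about 60% in these data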;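 note: growth measured after 20 h incubation at 37 °C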
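Test system: tolC-deleted E. coli BW25113 | Medium: LB with kanamycin 50 µg/mL | Compound dosing: Single concentration, 10 µM final per compound | Schedule: 37 °C, 20 h exposure | Measured by: OD at 615 nm | Evaluation: Percent growth inhibition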
PostGolgi yeast = growth inhibition of a yeast mutant, post-Golgi transport screen; post-Golgi transport phenotypic cell assay; inhibition, % at 10 µM; 0.9% of 98,000 active;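 note: yeast cells grown in 1536-well plates; yeast grown about 18 h at 30C before absorbance read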
PTK2B oligo ant = Pyk2 (human) oligomerization antagonism | z-score (the deposit names both 25 µM and 10 µM) | 0.83% of 99,000 active | Q293 cells, Pyk2 FERM NanoBiT luminescence; stronger effect = lower value | AID 1347419 | Q14289;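 active = Z-score of -3 or lower, scaled per plate to the spread of control and sample wells; inactive = z-score above -3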;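 note: negative z-score means lost luminescence so less FERM oligomerization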
Calb biofilm kill = kills Candida albicans biofilms; C. albicans biofilm + clotrimazole, Alamar Blue; inhibition, % at 6 µM; 0.14% of 85,000 active; AID 834;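 active = inhibition above 20%; inactive = inhibition below 20%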;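 note: preformed 24 hr biofilms exposed to compound for 48 hr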
Ecoli WT expand = growth inhibitors of E. coli BW25113 wild type. 0.15% of 98,000 active. growth inhibition, % at 100 µM. OD600 absorbance;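 active = growth inhibition above about 50% at one test dose, limit read from the data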;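 note: growth measured after 20 h incubation at 37 °C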
PostGolgi ctrl = growth of the yeast control strain, post-Golgi counter-screen; efflux-deficient yeast background strain, growth absorbance A615, 16 h; inhibition, % at 10 µM; 5% of 98,000 active; AID 738
Hits are given with their value; i = inactive; nt = no result given. Hits are enriched below; roughly 6.5% of the tested compounds scored in any of these assays. Cut-off read from the data, not from the text of the source, unless noted: active = inhibition above about 30%; inactive = the rest.

SMILES	tolC growth inh	PostGolgi yeast	PTK2B oligo ant	Calb biofilm kill	Ecoli WT expand	PostGolgi ctrl
CCSc1nnc(NC(=O)CSc2ncccn2)s1	i	i	i	i	i	i
CC(=O)N1N=C(c2ccc(C)cc2)OC1c1ccc(C(C)C)cc1 (stereo not drawn)	nt	i	i	i	i	i
COc1ccc(-c2cc(-c3cc(OC)ccc3O)[nH]n2)cc1	nt	i	i	i	i	i
CCCn1c(CN2CCN(C(=O)c3ccco3)CC2)nc2c1c(=O)n(C)c(=O)n2C	i	i	nt	nt	i	35
COC(=O)c1sccc1NC(=O)CSc1nnnn1-c1ccccc1C	nt	i	i	27	i	i
O=C1C(=O)c2c(C(=O)c3ccccc3)coc2-c2ccccc21	nt	59	-3.6	i	i	45
O=C(OCc1cc2ccccc2[nH]c1=O)C1CCCCC1	i	30	i	i	i	i
Nc1cc(N)cc(-c2nc3ccccc3o2)c1	i	nt	nt	i	nt	nt
Cc1ccc(OC(=O)Cn2c(C(F)(F)F)nc3ccccc32)cc1	nt	i	i	nt	i	i
Cn1c(=O)n(Cc2ccccc2)c(=O)c2c1nc1n2CCCN1C1CCCCC1	i	nt	nt	i	nt	nt
CCN1CCN(C(=O)Nc2cccc(C(F)(F)F)c2)CC1	i	i	i	i	i	31
CCOC(=O)c1cnn(CCOC(=O)c2ccccc2)c1NC(=O)c1ccccc1	nt	nt	i	nt	nt	nt
C=CCn1c(CCCNC(=O)C(C)(C)C)nc2ccccc21	i	i	nt	i	i	30
Cc1noc(C)c1S(=O)(=O)N(CC(=O)N1CCCCCC1)c1ccc(C(C)C)cc1	i	i	nt	i	i	32
Cc1ccc(C(C)NC(=O)/C(C#N)=C\c2c(C)[nH]c3ccccc23)cc1 (stereo not drawn)	nt	i	i	nt	i	59
COc1ccccc1NS(=O)(=O)c1cc([N+](=O)[O-])ccc1N/N=C/c1c(C)[nH]c2ccccc12	nt	i	-3.1	nt	i	i
CCc1nnc2n1N=C(c1ccc(-c3cc(Cl)ccc3Cl)o1)CS2	i	i	i	24	i	i
CCOC(=O)CC1C(=O)NCCN1C(=O)NC1CCCCC1 (stereo not drawn)	nt	i	i	i	i	i
Cc1cc(NC(=O)C2CCCCC2)nc2c1c(=O)oc1ccccc12	76	i	i	nt	i	i
CCc1nc(SCCO)c2oc3ccccc3c2n1	i	i	i	i	i	i
COc1cccc(-c2cc(C(=O)N3CCN(C(c4ccccc4)c4ccccc4)CC3)no2)c1	i	38	i	i	i	i
Cc1ccsc1C(=O)N(c1nc2ccccc2s1)c1c(C)cccc1C	nt	i	i	i	i	i
O=C(O)c1sc2cc(C(F)(F)F)cnc2c1-c1ccccc1	nt	i	i	nt	i	i
Cc1ccc(C2=NN(C(=S)Nc3ccccc3)C(c3ccco3)C2)cc1 (stereo not drawn)	nt	i	i	nt	i	i
COc1cc2c(cc1NS(=O)(=O)N1CCCC1)oc1ccccc12	nt	i	i	i	i	49
SMILES	tolC growth inh	PostGolgi yeast	PTK2B oligo ant	Calb biofilm kill	Ecoli WT expand	PostGolgi ctrl
C=CCn1c(SC(C)C(=O)NCCC2=CCCCC2)nc2ccccc2c1=O (stereo not drawn)	nt	i	i	i	i	32
CC1=C(C(=O)OCc2ccc3c(c2)OCO3)C(c2ccccc2)NC(=O)N1 (stereo not drawn)	i	nt	-3.4	i	nt	nt
O=C(CSc1nnc(Cc2cccs2)n1Cc1ccco1)Nc1ccc(Br)cc1	100.0	i	i	i	i	i
Nc1c(C(=O)c2ccc(Br)s2)oc2ccccc12	i	i	i	i	i	37
COc1ccc(OC)c2[nH]c(=O)c(CCNC(=O)C3CCCCC3)cc12	i	i	i	i	i	i
Cn1c(C(=O)OC(C(=O)NC2CCCCC2)c2cccnc2)cc2sccc21 (stereo not drawn)	nt	i	i	i	i	i
Cc1ccc(S(=O)(=O)N2CCN(S(=O)(=O)c3ccccc3)C2)cc1	nt	i	i	i	i	i
COC(=O)c1c(NC(=O)C2CC2)sc2c1CCCC2	i	i	nt	i	i	35
O=C(CCC(=O)OCC(=O)c1ccc(F)cc1)NC1CCCCC1	nt	40	i	i	i	i
CC(C)Nc1nc(SCC(=O)Nc2ccccc2)nc(N2CCOCC2)n1	i	i	i	i	i	i
COc1ccc(C2=NC(C(F)(F)F)(C(F)(F)F)c3c(n(C)c(=O)n(C)c3=O)N2)cc1	nt	92.4	i	nt	i	i
O=C(Nc1ccccc1)OCc1cc(-c2ccccc2Cl)on1	nt	i	i	nt	i	33

Screening results deposited in PubChem by several laboratories.
